Laboratory results: ChEMBL document CHEMBL1143105, “Potent and selective small molecule NS3 serine protease inhibitors of Hepatitis C virus with dichlorocyclopropylproline as P2 residue” (Bioorg Med Chem, 2008)
*1 amine or outer side, *2 acyl side, *3 side chain or, on linkers, in order; H or OH if unused. Where a SMILES comes first, the peptide text is derived from it. [ ]: non-standard residue; d: D form. The star is where a group is joined. Pro(3R,4S-CMe2) = CC1(C)[C@@H]2[C@@H](C(=O)O)NC[C@@H]21; Pro(3S,4R-CCl2) = O=C(O)[C@H]1NC[C@H]2[C@@H]1C2(Cl)Cl; X2 = O=C(C(=O)[*:2])C(CC1CCC1)N[*:1]; X1 = O=C(C(=O)[*:2])C(CC1CC1)N[*:1]; X3 = CCCC(N[*:1])C(=O)C(=O)[*:2]; Chg = N[C@H](C(=O)O)C1CCCCC1; Phg = N[C@H](C(=O)O)c1ccccc1; Tle = CC(C)(C)[C@H](N)C(=O)O; Boc = CC(C)(C)OC(=O)*

How the values were obtained:
[1] = test system: Hepatitis C virus; test: Antiviral activity in hepatitis C virus by cell based replicon assay; format: functional, organism-based, Hepacivirus hominis
[2] = Inhibition of hepatitis C virus NS3 serine protease; parameters: species or system Hepacivirus hominis
[3] = Oral bioavailability in rat; format: ADME, organism-based; details: in vivo
[4] = AUC in rat at 6 mg/kg, iv; format: ADME, organism-based; parameters: dose 6 mg/kg, route intravenous; details: plasma
Outline: (§1)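 AUC is given in µM h. Compounds were tested as mixtures of two diastereomers at the P1 α-centre, with the isomer ratio varying slightly by compound.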

[5] = AUC in rat at 7.5 mg/kg, po; format: ADME, organism-based; parameters: dose 7.5 mg/kg, route oral; details: plasma; outline: as §1
[6] = Half life in rat; format: ADME, organism-based; details: in vivo
[7] = AUC in rat at 10 mg/kg, po; format: ADME, organism-based; parameters: dose 10 mg/kg, route oral; details: plasma
[8] = AUC in dog at 2.2 mg/kg, iv; format: ADME, organism-based, Canis lupus familiaris; parameters: dose 2.2 mg/kg, route intravenous; details: plasma; outline: as §1
[9] = Oral bioavailability in dog; format: ADME, organism-based, Canis lupus familiaris; details: in vivo
[10] = Half life in dog; format: ADME, organism-based, Canis lupus familiaris; details: in vivo
[11] = Oral bioavailability in monkey; format: ADME, organism-based, Macaca mulatta; details: rhesus monkey, in vivo
[12] = Half life in monkey; format: ADME, organism-based, Macaca mulatta; details: rhesus monkey, in vivo
[13] = AUC in rat at 10 mg/kg, iv; format: ADME, organism-based; parameters: dose 10 mg/kg, route intravenous; details: plasma
[14] = AUC in monkey at 2.2 mg/kg, iv; format: ADME, organism-based, Macaca mulatta; parameters: dose 2.2 mg/kg, route intravenous; details: rhesus monkey, plasma
[15] = AUC in monkey at 3 mg/kg, po; format: ADME, organism-based, Macaca mulatta; parameters: dose 3 mg/kg, route oral; details: rhesus monkey, plasma
[16] = AUC in dog at 3 mg/kg, po; format: ADME, organism-based, Canis lupus familiaris; parameters: dose 3 mg/kg, route oral; details: plasma; outline: as §1
[17] = AUC in dog at 0.6 mg/kg, iv; format: ADME, organism-based, Canis lupus familiaris; parameters: dose 0.6 mg/kg, route intravenous; details: plasma; outline: as §1
[18] = AUC in monkey at 0.6 mg/kg, iv; format: ADME, organism-based, Macaca mulatta; parameters: dose 0.6 mg/kg, route intravenous; details: rhesus monkey, plasma; outline: as §1
[19] = AUC in dog at 1.5 mg/kg, po; format: ADME, organism-based, Canis lupus familiaris; parameters: dose 1.5 mg/kg, route oral; details: plasma; outline: as §1
[20] = AUC in monkey at 1.5 mg/kg, po; format: ADME, organism-based, Macaca mulatta; parameters: dose 1.5 mg/kg, route oral; details: rhesus monkey, plasma; outline: as §1

`CC(C)(C)NC(=O)N[C@H](C(=O)N1C[C@H]2[C@@H]([C@H]1C(=O)NC(CC1CCC1)C(=O)C(N)=O)C2(C)C)C(C)(C)C` (stereo partly specified) [BOCEPREVIR] showed an EC50 [1] of 200 nM and a Ki [2] of 14 nM.
In the case of `CC(C)(C)NC(=O)N[C@H](C(=O)N1C[C@H]2[C@@H]([C@H]1C(=O)NC(CC1CCC1)C(=O)C(N)=O)C2(Cl)Cl)C(C)(C)C` (stereo partly specified), the EC50 [1] is reported as 200 nM, the bioavailability [3] is reported as 5% and the Ki [2] is reported as 7 nM. The AUC [4] was 1.9 µM·h, the AUC [5] was 0.12 µM·h and the half-life [6] was 2.7 h.
`CCCC(NC(=O)[C@@H]1[C@@H]2[C@H](CN1C(=O)[C@@H](NC(=O)OC(C)(C)C)C1CCCCC1)C2(Cl)Cl)C(=O)C(N)=O` (stereo partly specified) gave a Ki [2] of 36 nM.
In the case of `CC(C)(C)NC(=O)N[C@H](C(=O)N1C[C@H]2[C@@H]([C@H]1C(=O)NC(CC1CCC1)C(=O)C(N)=O)C2(Cl)Cl)C1CCCCC1` (stereo partly specified), the EC50 [1] is reported as 300 nM, the AUC [7] is reported as 0.32 µM·h and the Ki [2] is reported as 6 nM.
Work on `CC(C)(C)OC(=O)N[C@H](C(=O)N1C[C@H]2[C@@H]([C@H]1C(=O)NC(CC1CCC1)C(=O)C(N)=O)C2(Cl)Cl)C(C)(C)C` (stereo partly specified) yielded an AUC [8] of 4.5 µM·h, a bioavailability [9] of 10% and an EC50 [1] of 100 nM. For the same compound, the AUC [7] was 0.3 µM·h, the half-life [10] was 6.3 h and the bioavailability [11] was 50%. It also gave a half-life [12] of 1.1 h, a bioavailability [3] of 12% and an AUC [13] of 2.6 µM·h. The Ki [2] was 9 nM, the AUC [14] was 1.2 µM·h and the AUC [15] was 0.77 µM·h. It also gave an AUC [16] of 0.61 µM·h and a half-life [6] of 5.6 h.
For `CCCC(NC(=O)[C@@H]1[C@@H]2[C@H](CN1C(=O)[C@@H](NC(=O)OC(C)(C)C)C1CCCCC1)C2(Cl)Cl)C(=O)C(=O)NCC(=O)N[C@H](C(=O)N(C)C)c1ccccc1` (stereo partly drawn) (Boc-[Chg][Pro(3S,4R-CCl2)][X3]G[Phg]-NMe2), the Ki [2] was 15 nM.
Compound `CN(C)C(=O)[C@@H](NC(=O)CNC(=O)C(=O)C(CC1CC1)NC(=O)[C@@H]1[C@@H]2[C@H](CN1C(=O)[C@@H](NC(=O)OC(C)(C)C)C1CCCCC1)C2(Cl)Cl)c1ccccc1` (stereo partly drawn) (Boc-[Chg][Pro(3S,4R-CCl2)][X1]G[Phg]-NMe2) has a Ki [2] of 7 nM.
For `CN(C)C(=O)[C@@H](NC(=O)CNC(=O)C(=O)C(CC1CCC1)NC(=O)[C@@H]1[C@@H]2[C@H](CN1C(=O)[C@@H](NC(=O)OC(C)(C)C)C1CCCCC1)C2(Cl)Cl)c1ccccc1` (stereo partly drawn) (Boc-[Chg][Pro(3S,4R-CCl2)][X2]G[Phg]-NMe2), the Ki [2] was 9 nM.
`C[C@@H](NC(=O)N[C@H](C(=O)N1C[C@H]2[C@@H]([C@H]1C(=O)NC(CC1CCC1)C(=O)C(N)=O)C2(Cl)Cl)C1CCCCC1)C(C)(C)C` (stereo partly specified) showed an EC50 [1] of 40 nM and a Ki [2] of 10 nM.
Work on `NC(=O)C(=O)C(CC1CCC1)NC(=O)[C@@H]1[C@@H]2[C@H](CN1C(=O)[C@@H](NC(=O)NC1CCCCC1)C1CCCCC1)C2(Cl)Cl` (stereo partly specified) yielded a Ki [2] of 15 nM.
`CC(C)(C)NC(=O)N[C@H](C(=O)N1C[C@H]2[C@@H]([C@H]1C(=O)NC(CC1CCC1)C(=O)C(N)=O)C2(Cl)Cl)C1Cc2ccccc2C1` (stereo partly specified) gave a Ki [2] of 30 nM.
Work on `CCCC(NC(=O)[C@@H]1[C@@H]2[C@H](CN1C(=O)[C@@H](NC(=O)NC(C)(C)C)C1CCCCC1)C2(Cl)Cl)C(=O)C(N)=O` (stereo partly specified) yielded a Ki [2] of 20 nM.
With `CC(C)(C)OC(=O)N[C@H](C(=O)N1C[C@H]2[C@@H]([C@H]1C(=O)NC(CC1CC1)C(=O)C(N)=O)C2(Cl)Cl)C1CCCCC1` (stereo partly specified) the AUC [8] was 2.6 µM·h, the bioavailability [9] was 2% and the EC50 [1] was 500 nM. The AUC [7] was 2.7 µM·h, the half-life [10] was 16 h and the bioavailability [11] was 8%. For the same compound, the half-life [12] was 9.6 h, the bioavailability [3] was 26% and the AUC [13] was 10.7 µM·h. For the same compound, the Ki [2] was 11 nM, the AUC [14] was 1.2 µM·h and the AUC [15] was 0.13 µM·h. It also gave an AUC [16] of 0.07 µM·h and a half-life [6] of 4.4 h.
`C=CCCC(NC(=O)[C@@H]1[C@@H]2[C@H](CN1C(=O)[C@@H](NC(=O)NC(C)(C)C)C1CCCCC1)C2(Cl)Cl)C(=O)C(=O)NCC=C` (stereo partly specified) showed a Ki [2] of 44 nM.
`NC(=O)C(=O)C(CC1CCC1)NC(=O)[C@@H]1[C@@H]2[C@H](CN1C(=O)[C@@H](NC(=O)OC1CC3CCC1C3)C1CCCCC1)C2(Cl)Cl` (stereo partly specified) showed an EC50 [1] of 200 nM, an AUC [7] of 0.75 µM·h and a Ki [2] of 60 nM.
`C=CCNC(=O)C(=O)C(CCC)NC(=O)[C@@H]1[C@@H]2[C@H](CN1C(=O)[C@@H](NC(=O)OC(C)(C)C)C1CCCCC1)C2(Cl)Cl` (stereo partly specified) gave a Ki [2] of 90 nM.
Work on `CN(C)C(=O)[C@@H](NC(=O)CNC(=O)C(=O)C(CC1CC1)NC(=O)[C@@H]1[C@@H]2[C@H](CN1C(=O)[C@@H](NC(=O)OC(C)(C)C)C(C)(C)C)C2(C)C)c1ccccc1` (stereo partly drawn) (Boc-[Tle][Pro(3R,4S-CMe2)][X1]G[Phg]-NMe2) yielded an EC50 [1] of 40 nM, a bioavailability [11] of 1% and a bioavailability [3] of 4%. It also gave a Ki [2] of 3.8 nM.
Work on `C=CCNC(=O)C(=O)C(CCC)NC(=O)[C@@H]1[C@@H]2[C@H](CN1C(=O)[C@@H](NC(=O)NC(C)(C)C)C1CCCCC1)C2(Cl)Cl` (stereo partly specified) yielded a Ki [2] of 100 nM.
In the case of `CC(C)(OC(=O)N[C@H](C(=O)N1C[C@H]2[C@@H]([C@H]1C(=O)NC(CC1CCC1)C(=O)C(N)=O)C2(Cl)Cl)C1CCCCC1)C(F)(F)F` (stereo partly specified), the Ki [2] is reported as 65 nM.
In the case of `CC(C)(C)OC(=O)N[C@H](C(=O)N1C[C@H]2[C@@H]([C@H]1C(=O)NC(CC1CCC1)C(=O)C(N)=O)C2(Cl)Cl)C1CCCCC1` (stereo partly specified), the AUC [17] is reported as 2 µM·h, the bioavailability [9] is reported as 2% and the EC50 [1] is reported as 300 nM. For the same compound, the AUC [7] was 2.4 µM·h, the half-life [10] was 4.7 h and the AUC [18] was 0.6 µM·h. It also gave a bioavailability [11] of 4%, an AUC [19] of 0.1 µM·h and a half-life [12] of 1.9 h. It also gave a Ki [2] of 17 nM and an AUC [20] of 0.06 µM·h.
`CC(C)(C)OC(=O)N[C@H](C(=O)N1C[C@H]2[C@@H]([C@H]1C(=O)NC(CC1CCC1)C(=O)C(N)=O)C2(Cl)Cl)C1Cc2ccccc2C1` (stereo partly specified) showed a Ki [2] of 60 nM.
